According to ChEMBL document CHEMBL2034945, “Bioactive quassinoids from the seeds of Brucea javanica” (J Nat Prod, 2012):

How the values were obtained:
Type in all cases: functional, cell-based
[1] = system: HCT-8; assay: Cytotoxicity against human HCT8 cells by MTT assay
Method in brief: (§1)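 Colorimetric MTT assay on human cancer lines: HCT-8 colon, HepG2 hepatoma, BGC-823 gastric, A549 lung epithelial and SKOV3 ovarian. Paclitaxel was the positive control. IC50 was reported.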

[2] = system: A549; assay: Cytotoxicity against human A549 cells by MTT assay; method in brief: as §1
[3] = system: SK-OV-3; assay: Cytotoxicity against human SKOV3 cells by MTT assay; method in brief: as §1
[4] = system: BGC-823; assay: Cytotoxicity against human BGC823 cells by MTT assay; method in brief: as §1
[5] = system: HepG2; assay: Cytotoxicity against human HepG2 cells by MTT assay; method in brief: as §1
[6] = Antiinflammatory activity in rat polymorphonuclear leukocytes assessed as inhibition of LPS-stimulated nitric oxide production after 20 mins by Griess method
Method in brief: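 Rat polymorphonuclear leukocytes were stimulated with LPS, and nitric oxide in the culture supernatant was measured by Griess reaction. Supernatant or sodium nitrite standard was mixed 1:1 with Griess reagent (0.1% N-(1-naphthyl)ethylenediamine dihydrochloride plus 1% sulfanilamide in 5% phosphoric acid, combined within 1 h of preparation). After 20 min at room temperature, absorbance was read at 540 nm. Dexamethasone was the positive control. IC50 was reported.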

SMILES	IC50 [1]	IC50 [2]	IC50 [3]	IC50 [4]	IC50 [5]	IC50 [6]
COC(=O)[C@@]12OC[C@@]34[C@@H](CC5=C(C)C(=O)C(O)=C[C@]5(C)[C@H]3[C@@H](O)[C@@H]1O)OC(=O)[C@H](OC(=O)C=C(C)C)[C@@H]24 [DEHYDROBRUSATOL]	> 10 µM	7.3 µM	2.5 µM	4.8 µM	3.3 µM	–
C[C@@H]1C[C@H]2[C@@H]3CCC4=CC(=O)C=C[C@]4(C)[C@@]3(F)[C@@H](O)C[C@]2(C)[C@@]1(O)C(=O)CO [DEXAMETHASONE]	–	–	–	–	–	0.0023 µM
CC(=O)O[C@H]1C(=O)[C@@]2(C)[C@H]([C@H](OC(=O)c3ccccc3)[C@]3(O)C[C@H](OC(=O)[C@H](O)[C@@H](NC(=O)c4ccccc4)c4ccccc4)C(C)=C1C3(C)C)[C@]1(OC(C)=O)CO[C@@H]1C[C@@H]2O [PACLITAXEL]	–	–	< 0.0001 µM	–	–	–
COC(=O)C[C@]1(C)[C@H]2[C@@H](O)[C@H](O)[C@@]3(C(=O)OC)OC[C@@]24[C@@H](C[C@H]1C(C)=O)OC(=O)[C@H](OC(=O)C=C(C)C)[C@@H]34 [BRUCEANIC ACID E METHYL ESTER]	> 10 µM	> 10 µM	> 10 µM	> 10 µM	> 10 µM	–
COC(=O)[C@@]12OC[C@]34[C@H]([C@@H](O)[C@@H]1O)[C@@]1(C)C[C@H](O)C(=O)[C@@H](C)[C@@H]1C[C@H]3OC(=O)[C@H](OC(=O)C=C(C)C)[C@@H]24 [JAVANICOLIDE H]	> 10 µM	0.95 µM	0.23 µM	0.52 µM	> 10 µM	–
COC(=O)[C@@H](C)[C@@H]1C[C@H]2OC(=O)[C@H](OC(=O)C=C(C)C)[C@H]3[C@]4(C(=O)OC)OC[C@]23[C@H]([C@@H](O)[C@@H]4O)[C@@]1(C)CC(=O)O	> 10 µM	> 10 µM	> 10 µM	> 10 µM	> 10 µM	–
CC1=CC(=O)[C@@H](O)[C@]2(C)[C@H]3[C@@H](O)[C@H](O)[C@@]4(CO)OC[C@@]35[C@@H](C[C@@H]12)OC(=O)[C@H](O)[C@]54O [BRUCEINE H]	1.3 µM	9.3 µM	0.33 µM	2.1 µM	2.8 µM	–
COC(=O)[C@@]12OC[C@]34[C@H]([C@@H](O)[C@@H]1O)[C@@]1(C)CC(=O)[C@H](O)[C@@H](C)[C@@H]1C[C@H]3OC(=O)[C@H](OC(=O)C=C(C)C)[C@@H]24 [JAVANICOLIDE E]	> 10 µM	6.36 µM	1.49 µM	1.43 µM	> 10 µM	–
COC(=O)[C@@]12OC[C@]34[C@H]([C@@H](O)[C@@H]1O)[C@@](C)(CC(=O)O)[C@H](C(C)=O)C[C@H]3OC(=O)[C@H](OC(=O)C=C(C)C)[C@@H]24 [BRUCEANIC ACID E]	> 10 µM	> 10 µM	> 10 µM	> 10 µM	> 10 µM	–
COC(=O)[C@]12OC[C@@]34[C@H](C[C@H]5[C@H](C)C(=O)C(O[C@@H]6O[C@H](CO)[C@@H](O)[C@H](O)[C@H]6O)=C[C@]5(C)[C@H]3[C@@H](O)[C@@H]1O)OC(=O)[C@H](OC(=O)/C=C(\C)C(C)C)[C@@H]24 [BRUCEANTINOSIDE A]	> 10 µM	> 10 µM	> 10 µM	> 10 µM	> 10 µM	–
CC(=O)[C@@H]1C[C@H]2OC(=O)[C@H](OC(=O)C=C(C)C)[C@H]3[C@]4(C(=O)O)OC[C@]23[C@H]([C@@H](O)[C@@H]4O)[C@@]1(C)CC(=O)O [BRUCEANIC ACID F]	> 10 µM	> 10 µM	> 10 µM	> 10 µM	> 10 µM	–
CC1=C[C@H](O)[C@@H](O)[C@]2(C)[C@H]3[C@@H](O)[C@H](O)[C@@]4(C)OC[C@@]35[C@@H](C[C@@H]12)OC(=O)[C@H](O)[C@]54O [BRUCEINE E]	6.7 µM	> 10 µM	2.2 µM	2.2 µM	2.9 µM	5 µM
COC(=O)[C@@]12OC[C@]34[C@H]([C@@H](O)[C@@H]1O)[C@@](C)(CC(=O)O)[C@H]([C@@H](C)C(=O)O)C[C@H]3OC(=O)[C@H](OC(=O)C=C(C)C)[C@@H]24 [JAVANIC ACID A]	> 10 µM	> 10 µM	> 10 µM	> 10 µM	> 10 µM	–
COC(=O)[C@@]12OC[C@]34[C@H]([C@@H](O)[C@@H]1O)[C@@]1(C)C=C(O[C@@H]5O[C@H](CO)[C@@H](O)[C@H](O)[C@H]5O)C(=O)[C@@H](C)[C@@H]1C[C@H]3OC(=O)[C@H](OC(=O)C=C(C)C)[C@@H]24 [BRUCEOSIDE A]	> 10 µM	> 10 µM	> 10 µM	> 10 µM	> 10 µM	–
COC(=O)[C@@]12OC[C@]34[C@H]([C@@H](O)[C@@H]1O)[C@@]1(C)CC(=O)C(O)=C(C)[C@@H]1C[C@H]3OC(=O)[C@H](OC(C)=O)[C@@H]24 [BRUCEINE B]	2 µM	1.3 µM	0.12 µM	0.81 µM	0.81 µM	1.9 µM
CC1=CC(=O)[C@@H](O)[C@]2(C)[C@H]3[C@@H](O)[C@H](O)[C@]4(C)OC[C@@]35[C@@H](C[C@@H]12)OC(=O)[C@H](O)[C@]54O [BRUCEINE D]	2 µM	3.9 µM	0.76 µM	1.2 µM	1.2 µM	–
